Reference: ChEMBL document CHEMBL3351871, “Potent, long-acting cyclopentane-1,3-Dione thromboxane (A2)-receptor antagonists” (ACS Med Chem Lett, 2014)
The source made the active and inactive calls. The calls are words filed in the database; no cut-off is given here.

Key:
[1] = molecular target: T1, Thromboxane A2 receptor (Homo sapiens) (UniProt P21731); test: (§1) Irreversible antagonist activity against human thromboxane A2 receptor alpha expressed in QBI-HEK293A cells assessed as reduction in I-BOP-induced inositol monophosphate production at 1 uM incubated for 15 to 60 mins before I-BOP addition and measured after 6 consecutive drug washout by HTRF assay; format: functional, cell-based; conditions: HEK293-A
T1 sequence (whole entry): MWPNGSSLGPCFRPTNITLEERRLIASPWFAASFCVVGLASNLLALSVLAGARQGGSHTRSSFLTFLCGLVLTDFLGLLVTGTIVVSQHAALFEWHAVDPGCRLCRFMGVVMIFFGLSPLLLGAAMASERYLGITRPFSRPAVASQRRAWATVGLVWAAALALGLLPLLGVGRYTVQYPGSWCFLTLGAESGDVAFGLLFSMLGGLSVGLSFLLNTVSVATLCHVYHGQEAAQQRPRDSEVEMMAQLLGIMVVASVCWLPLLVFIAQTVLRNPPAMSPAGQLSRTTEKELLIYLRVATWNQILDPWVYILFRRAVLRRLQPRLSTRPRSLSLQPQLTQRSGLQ
How it was run: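 Washout variant: hTP cells preincubated 15 min with compound (1 μM; 10 μM for some), then 6 consecutive wash cycles of ~50-fold dilution each before 0.8 nM I-BOP. Relative IP1 determined. Controls received I-BOP alone or no treatment; ANOVA with Dunnett's test against the +I-BOP condition.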

Thromboxane A2 receptor = molecular target: T2, Thromboxane A2 receptor (Homo sapiens, UniProt P21731); test: Antagonist activity against human thromboxane A2 receptor alpha expressed in QBI-HEK293A cells assessed as reduction in I-BOP-induced inositol monophosphate production incubated for 15 to 60 mins before I-BOP addition by HTRF assay; format: functional, cell-based, HEK293-A
T2 sequence (P21731 whole entry): T1 sequence (whole entry)
How it was run: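 Stably transfected HEK-293 cells expressing human TP receptor α preincubated 15 min with a range of antagonist concentrations, then stimulated with agonist I-BOP at 0.2 nM. IP1 (metabolite of IP3) quantified after a further 1 h as the activation read-out. IC50 from concentration–response curves; mean and SD of one or more assays run in triplicate.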

Plasma = test: Stability in CD1 mouse plasma at 1 uM after 1 hr at 37 degC by UPLC-ESI-MS/MS method; format: ADME, cell-free
How it was run: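 Free compound concentration followed during 1 h incubation in plasma.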

[2] = molecular target: T1, Thromboxane A2 receptor (Homo sapiens); test: as §1, with “uM at 4 degC” for “uM”; format: functional, cell-based; conditions: HEK293-A
How it was run: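 Six-wash washout protocol (each wash ~50-fold dilution) run at 4 °C to suppress endocytosis and receptor trafficking. Human TP receptor-expressing cells, then I-BOP stimulation and IP1 read-out.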

[3] = molecular target: T1, Thromboxane A2 receptor (Homo sapiens); test: Antagonist activity against human thromboxane A2 receptor alpha expressed in QBI-HEK293A cells assessed as reduction in I-BOP-induced inositol monophosphate production at 1 uM incubated for 15 to 60 mins before I-BOP addition by HTRF assay; format: functional, cell-based; conditions: HEK293-A
How it was run: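 hTP-expressing HEK-293 cells exposed to 1 μM antagonist for 15 or 60 min, then 0.8 nM I-BOP added without washing. Relative IP1 levels measured. Controls received I-BOP alone or no treatment.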

[4] = molecular target: T3, Prostaglandin E2 receptor EP1 subtype (Homo sapiens) (UniProt P34995); test: Antagonist activity against human EP1 receptor expressed in QBI-HEK293A cells assessed as reduction in 17-PGE2-induced inositol monophosphate production at 1 uM incubated for 15 to 60 mins before […] addition by HTRF assay; format: functional, cell-based; conditions: HEK293-A
T3 sequence (whole entry): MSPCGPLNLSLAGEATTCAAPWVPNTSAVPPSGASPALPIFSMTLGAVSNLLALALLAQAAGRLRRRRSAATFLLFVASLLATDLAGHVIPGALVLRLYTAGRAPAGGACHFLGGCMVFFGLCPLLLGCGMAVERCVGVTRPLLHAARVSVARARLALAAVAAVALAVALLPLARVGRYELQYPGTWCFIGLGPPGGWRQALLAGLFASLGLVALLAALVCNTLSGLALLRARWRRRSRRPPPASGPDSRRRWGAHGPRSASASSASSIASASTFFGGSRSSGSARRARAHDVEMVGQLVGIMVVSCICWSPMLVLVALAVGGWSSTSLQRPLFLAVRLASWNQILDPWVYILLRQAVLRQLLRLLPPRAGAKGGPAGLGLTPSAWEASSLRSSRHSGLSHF

[5] = molecular target: T1, Thromboxane A2 receptor (Homo sapiens); test: Irreversible antagonist activity against human thromboxane A2 receptor alpha expressed in QBI-HEK293A cells assessed as reduction in I-BOP-induced inositol monophosphate production at 1 uM incubated for 15 to 60 mins before I-BOP addition and measured after 4 consecutive drug washout by HTRF assay; format: functional, cell-based; conditions: HEK293-A
How it was run: (§2)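 TP receptor α HEK-293 cells given 1 μM compound for 15 or 60 min, then four consecutive wash cycles, each about 50-fold dilution and separated by 15 min equilibration, before 0.8 nM I-BOP. IP1 then measured. Controls received I-BOP alone or no treatment; ANOVA with Dunnett's test against the […] at each time.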

[6] = molecular target: T1, Thromboxane A2 receptor (Homo sapiens); test: Reversible antagonist activity against human thromboxane A2 receptor alpha expressed in QBI-HEK293A cells assessed as reduction in I-BOP-induced inositol monophosphate production at 1 uM incubated for 15 to 60 mins before I-BOP addition and measured after 4 consecutive drug washout by HTRF assay; format: functional, cell-based; conditions: HEK293-A; how it was run: as §2
[7] = Stability in presence of 10 mM glutathione in pH 7.0 aqueous buffer after 3 hrs; format: physicochemical; conditions: pH 7, 3 h
How it was run: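 Equimolar glutathione and CPD derivative, each at 10 mM, incubated in aqueous buffer at pH 7 for 3 h. Consumption of the starting dione monitored.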

[8] = molecular target: T1, Thromboxane A2 receptor (Homo sapiens); conditions: HEK293-A, 1 uM

## O=C1C(c2ccc(F)cc2)=C(O)CC1Cc1cccc2c1CCC(NS(=O)(=O)c1ccc(Cl)cc1)C2 (centres undefined)
[1]
  inhibition: Active
Thromboxane A2 receptor
  IC50: 6.5 nM

## Cc1cccc(C)c1C1=C(O)CC(Cc2cccc3c2CCC(NS(=O)(=O)c2ccc(Cl)cc2)C3)C1=O (centres undefined)
[1]
  inhibition: Active
Plasma
  Stability: Stable
[2]
  inhibition: Active
Thromboxane A2 receptor
  IC50: 0.015 nM
[3]
  inhibition: Active
[4]
  inhibition: inactive
[5]
  inhibition: Active

## COc1ccc(C2=C(O)CC(Cc3cccc4c3CCC(NS(=O)(=O)c3ccc(Cl)cc3)C4)C2=O)cc1 (centres undefined)
Thromboxane A2 receptor
  IC50: 0.052 nM
[3]
  inhibition: Active
[5]
  inhibition: Active

## O=C1C(Cc2ccccc2)=C(O)CC1Cc1cccc2c1CCC(NS(=O)(=O)c1ccc(Cl)cc1)C2 (centres undefined)
[1]
  inhibition: Active
Thromboxane A2 receptor
  IC50: 29.2 nM

## O=C1C(c2ccccc2)=C(O)CC1Cc1cccc(CCNS(=O)(=O)c2ccc(Cl)cc2)c1 (single isomer, unassigned; (+))
[1]
  inhibition: Active

## O=C(O)CCc1cccc(CCNS(=O)(=O)c2ccc(Cl)cc2)c1
[6]
  inhibition: Active

## Cc1cccc(C)c1C1=C(OCC(C)C)CC(Cc2cccc3c2CCC(NS(=O)(=O)c2ccc(Cl)cc2)C3)C1=O (centres undefined)
Thromboxane A2 receptor
  IC50: 2760 nM

## Cc1cccc(C)c1C1=C(O)CC(Cc2cccc3c2CCCC3)C1=O (centres undefined)
Thromboxane A2 receptor
  IC50: 891 nM
[6]
  inhibition: Active

## CC1=C(O)CC(Cc2cccc3c2CCC(NS(=O)(=O)c2ccc(Cl)cc2)C3)C1=O (centres undefined)
Thromboxane A2 receptor
  IC50: 11.2 nM
[3]
  inhibition: Active
[6]
  inhibition: Active

## O=C1C(c2ccccc2)=C(O)CC1Cc1cccc(CCNS(=O)(=O)c2ccc(Cl)cc2)c1 (racemic) [listing 1 of 2 here]
[1]
  inhibition: Active

## Cc1cccc(C)c1C1C(=O)CCC1=O
[7]
  Stability: Stable

## O=C1C(c2ccccc2)=C(O)CC1Cc1cccc2c1CCC(NS(=O)(=O)c1ccc(Cl)cc1)C2 (centres undefined)
[1]
  inhibition: Active
Thromboxane A2 receptor
  IC50: 3.9 nM

## O=C1C(c2ccccc2)=C(O)CC1Cc1cccc(CCNS(=O)(=O)c2ccc(Cl)cc2)c1 (racemic) [listing 2 of 2 here]
Thromboxane A2 receptor
  IC50: 59 nM

## Cc1ccc2c(c1CCC(=O)O)CC[C@@H](NS(=O)(=O)c1ccc(Cl)cc1)C2 [TERUTROBAN]
Thromboxane A2 receptor
  IC50: 16.4 nM

## O=C1C(C2CCCCC2)=C(O)CC1Cc1cccc(CCNS(=O)(=O)c2ccc(Cl)cc2)c1 (centres undefined)
Thromboxane A2 receptor
  IC50: 892 nM
[6]
  inhibition: Active

## O=C(O)Cc1cccc2c1CCC(NS(=O)(=O)c1ccc(Cl)cc1)C2 (centres undefined)
Thromboxane A2 receptor
  IC50: 10.7 nM
[3]
  inhibition: Active
[8]
  inhibition: Active
[6]
  inhibition: Active
